Measurements gathered from unrelated publications.
Lines come from different studies, so protocols differ.
blaNDM-1: Metallo-beta-lactamase type 2 (blaNDM-1, Klebsiella pneumoniae, UniProt C7C422)
HTR2B: 5-hydroxytryptamine receptor 2B (HTR2B, Homo sapiens, UniProt P41595)
dxs: 1-deoxy-D-xylulose-5-phosphate synthase (dxs, Deinococcus radiodurans, UniProt Q9RUB5)
HLA class I histocompatibility antigen, B alpha chain: HLA class I histocompatibility antigen, B alpha chain (Homo sapiens, UniProt P01889)

For `Cc1c2ccncc2c(C)c2c1[nH]c1ccccc12`, the IC50 was over 30 µM (blaNDM-1; enzyme activity, inhibitor).
With `C[C@H](N)[C@H](O)c1cccc(O)c1` the IC50 was 7.38 µM (HTR2B; calcium signal, antagonist, fluorescence).
The IC50 of `c1ccc(CNCc2ccccn2)nc1` is reported as 2.6 µM (blaNDM-1; enzyme activity, inhibitor, fluorescence).
`CSCC[C@H](NC(=O)[C@H](C)NC(=O)[C@H](CC(C)C)NC(=O)[C@H](C)NC(=O)[C@H](Cc1c[nH]c2ccccc12)NC(=O)[C@H](C)NC(=O)[C@@H](NC(=O)[C@@H]1CCCN1C(=O)[C@H](CO)NC(=O)[C@H](CO)NC(=O)[C@@H](N)CO)C(C)C)C(=O)N[C@@H](CCCNC(=N)N)C(=O)O` gave an IC50 of 9.5 µM (dxs; enzyme activity, inhibitor, absorbance).
The IC50 of `COCCn1c2nc(=O)n(-c3ccccc3)c(=O)c-2nc2ccccc21` is reported as 35.5 µM (mRNA cap guanine-N(7) methyltransferase (RNMT, Homo sapiens, UniProt O43148); enzyme activity, inhibitor).
With `OCCN(CCO)c1nc(N2CCCCC2)c2nc(N(CCO)CCO)nc(N3CCCCC3)c2n1` the IC50 was over 10 µM (blaNDM-1; enzyme activity, inhibitor).
`Fc1ccc(CC(c2ccccc2)N2CCCC2)cc1` (stereo not shown) gave an IC50 of over 10 µM (Sigma intracellular receptor 2 (Tmem97, Rattus norvegicus, UniProt Q5U3Y7); ligand displacement, radioligand).
For `NC(=O)c1cccc(-c2cccc(OC(=O)NC3CCCCC3)c2)c1`, the IC50 was over 10 µM (Monoglyceride lipase (MGLL, Homo sapiens, UniProt Q99685); enzyme activity, inhibitor, absorbance).
The IC50 of `OCC(S)CS` (stereo not shown) is reported as 4.21 µM (blaNDM-1; enzyme activity, inhibitor, fluorescence).
`CC[C@H](C)[C@H](NC(=O)[C@H](CCCNC(=N)N)NC(=O)[C@@H]1CCCN1C(=O)[C@H](C)N)C(=O)N[C@H](C(=O)N[C@@H](Cc1ccccc1)C(=O)NCC(=O)NCC(=O)N1CCC[C@H]1C(=O)O)[C@@H](C)O` has an IC50 of 0.059 µM (HLA class I histocompatibility antigen, B alpha chain; ligand displacement, radioligand).
For `CC[C@H](C)[C@H](NC(=O)[C@H](CCCNC(=N)N)NC(=O)[C@H](CC(C)C)NC(=O)[C@@H](N)Cc1ccccc1)C(=O)N[C@@H](CCCNC(=N)N)C(=O)N1CCC[C@H]1C(=O)N[C@@H](CCCCN)C(=O)O`, the IC50 was 0.14 µM (B2 bradykinin receptor (BDKRB2, Homo sapiens, UniProt P30411); ligand displacement, radioligand).
`Ic1ccccc1CN[C@@H]1C2CCN(CC2)[C@@H]1C(c1ccccc1)c1ccccc1` (racemic) gave an IC50 of 0.00262 µM (Substance-P receptor (TACR1, Homo sapiens, UniProt P25103); ligand displacement, radioligand).
The IC50 of `CN(Cc1ccccc1)C(=O)Oc1nsnc1N1CCCCC1` is reported as 0.0631 µM (Fatty-acid amide hydrolase 1 (FAAH, Homo sapiens, UniProt O00519); enzyme activity, inhibitor; cell membranes).
The IC50 of `C[C@H](NC(=O)[C@@H](CCC(=O)O)NC(=O)CN1CCN(CC(=O)O)CCN(CC(=O)O)CCN(CC(=O)O)CC1)C(=O)N[C@@H](Cc1ccc(O)cc1)C(=O)NCC(=O)N[C@@H](Cc1c[nH]c2ccccc12)C(=O)N[C@H](C(=O)N[C@@H](CC(=O)O)C(=O)N[C@@H](Cc1cccc2ccccc12)C(N)=O)c1ccccc1` is reported as 0.184 µM (Gastrin/cholecystokinin type B receptor (CCKBR, Homo sapiens, UniProt P32239); ligand displacement, radioligand).
For `O=C(O)c1ccccn1`, the IC50 was 84 µM (blaNDM-1; enzyme activity, inhibitor, fluorescence).
`CCCCCCCCCCCCCCC(Br)C(=O)O` (stereo not shown) has an IC50 of 5.33 µM (Palmitoyltransferase ZDHHC20 (ZDHHC20, Homo sapiens, UniProt Q5W0Z9); enzyme activity, inhibitor).
`CC[C@H](C)[C@H](NC(=O)[C@@H]1CCCN1C(=O)[C@@H](NC(=O)[C@H](CC(C)C)NC(=O)[C@H](CCC(N)=O)NC(=O)[C@H](Cc1ccccc1)NC(=O)[C@H](C)NC(=O)[C@@H](N)CCCCN)[C@@H](C)O)C(=O)N[C@@H](C)C(=O)N[C@H](C(=O)O)C(C)C` gave an IC50 of 8.6 µM (HLA class I histocompatibility antigen, B alpha chain; ligand displacement, radioligand).
The IC50 of `COc1cc(CC(C)N)c(OC)cc1I` (racemic) is reported as 0.0031 µM (HTR2B; ligand displacement, radioligand).
`CSCC[C@H](NC(=O)[C@@H](NC(=O)[C@@H](NC(=O)[C@H](CC(C)C)NC(=O)[C@H](CC(N)=O)NC(=O)[C@H](CC(N)=O)NC(=O)[C@@H](NC(=O)[C@H](C)NC(=O)[C@@H](N)CC(C)C)[C@@H](C)O)C(C)C)C(C)C)C(=O)O` has an IC50 of 0.055 µM (HLA class I histocompatibility antigen, B alpha chain; ligand displacement, radioligand).
For `CCCCCNC(=N)N/N=C/c1c[nH]c2ccc(OC)cc12`, the IC50 was 0.008 µM (HTR2B; ligand displacement, radioligand).
With `CC[C@H](C)[C@H](NC(=O)[C@H](CC(C)C)NC(=O)CN)C(=O)N[C@H](C(=O)N[C@@H](CC(C)C)C(=O)N[C@@H](CO)C(=O)N[C@@H](Cc1ccc(O)cc1)C(=O)N[C@@H](Cc1c[nH]cn1)C(=O)N[C@@H](CC(C)C)C(=O)O)[C@@H](C)O` the IC50 was 14.3 µM (HLA class I histocompatibility antigen, B alpha chain; ligand displacement, radioligand).
For `CSCC[C@H](NC(=O)[C@H](CCC(N)=O)NC(=O)[C@H](C)NC(=O)[C@H](CO)NC(=O)[C@@H](N)CO)C(=O)N[C@@H](CC(N)=O)C(=O)N[C@@H](CC(C)C)C(=O)N[C@@H](CC(N)=O)C(=O)N[C@H](C(=O)N[C@@H](Cc1ccccc1)C(=O)N[C@@H](CC(C)C)C(=O)N[C@@H](CC(N)=O)C(=O)O)[C@@H](C)O`, the IC50 was 49 µM (dxs; enzyme activity, inhibitor, absorbance; pH 7.6, with preincubation).
